PMC5536102 (Biochemistry, 2017)
Values belong to the molecule of their own block, whether it stands above or below them. Residues, ends and D or L forms follow the SMILES beside them.

What was measured:
[1] = biological target: integrin αIIbβ3 headpiece (Homo sapiens) (UniProt P08514); conditions: cited from earlier work
purified human αIIbβ3 = purified human αIIbβ3 (Homo sapiens, UniProt P05106+P08514); type: binding; conditions: for average binding affinity constant (Kb), Kb = kon/koff: two-dimensional affinity calculated from kon and koff, Mn2+-activated αIIbβ3
Procedure, shortened: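 Peptides covalently coupled to amine-functionalized latex beads. Purified human αIIbβ3, Mn2+-activated, immobilized for 2 h at 4 °C on glutaraldehyde-activated, polyacrylamide-coated 5-μm silica pedestals. At room temperature, the laser-trapped bead oscillated at 10 Hz (0.8 μm peak-to-peak, 2000 pN/s) against the pedestal for set contact times T. Binding probability versus T was fitted kinetically; αIIbβ3 density ~3000 molecules/μm² gave kon; Kb = 1/Kd = kon/koff.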

αIIbβ3 = conditions: based on a theoretical model; ref 49 (Dutta et al.); cited from earlier work

Sequence of fibrinogen (P02671 36-866): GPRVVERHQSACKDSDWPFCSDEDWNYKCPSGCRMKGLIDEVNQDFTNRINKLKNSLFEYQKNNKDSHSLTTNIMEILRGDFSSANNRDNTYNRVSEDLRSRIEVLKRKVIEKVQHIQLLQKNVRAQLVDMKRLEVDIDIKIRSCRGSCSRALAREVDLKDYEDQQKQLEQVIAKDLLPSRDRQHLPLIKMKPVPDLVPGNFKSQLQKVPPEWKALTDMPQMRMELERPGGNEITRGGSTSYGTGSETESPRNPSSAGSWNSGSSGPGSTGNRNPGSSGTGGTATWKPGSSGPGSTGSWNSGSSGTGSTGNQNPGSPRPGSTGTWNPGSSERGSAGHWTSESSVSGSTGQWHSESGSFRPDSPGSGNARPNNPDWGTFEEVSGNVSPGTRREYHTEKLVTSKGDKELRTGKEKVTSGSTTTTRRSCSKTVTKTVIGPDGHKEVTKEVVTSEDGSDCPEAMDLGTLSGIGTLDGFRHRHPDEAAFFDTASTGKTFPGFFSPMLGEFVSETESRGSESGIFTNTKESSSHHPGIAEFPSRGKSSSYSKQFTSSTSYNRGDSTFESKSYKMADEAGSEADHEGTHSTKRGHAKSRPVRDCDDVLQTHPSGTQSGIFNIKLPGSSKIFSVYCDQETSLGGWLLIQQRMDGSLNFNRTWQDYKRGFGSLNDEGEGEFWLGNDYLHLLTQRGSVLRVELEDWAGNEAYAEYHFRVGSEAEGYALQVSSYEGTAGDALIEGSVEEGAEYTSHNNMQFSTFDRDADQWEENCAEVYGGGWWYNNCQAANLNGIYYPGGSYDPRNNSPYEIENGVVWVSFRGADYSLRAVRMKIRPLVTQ
Sequence of fibrinogen (P02675 45-491, further chain): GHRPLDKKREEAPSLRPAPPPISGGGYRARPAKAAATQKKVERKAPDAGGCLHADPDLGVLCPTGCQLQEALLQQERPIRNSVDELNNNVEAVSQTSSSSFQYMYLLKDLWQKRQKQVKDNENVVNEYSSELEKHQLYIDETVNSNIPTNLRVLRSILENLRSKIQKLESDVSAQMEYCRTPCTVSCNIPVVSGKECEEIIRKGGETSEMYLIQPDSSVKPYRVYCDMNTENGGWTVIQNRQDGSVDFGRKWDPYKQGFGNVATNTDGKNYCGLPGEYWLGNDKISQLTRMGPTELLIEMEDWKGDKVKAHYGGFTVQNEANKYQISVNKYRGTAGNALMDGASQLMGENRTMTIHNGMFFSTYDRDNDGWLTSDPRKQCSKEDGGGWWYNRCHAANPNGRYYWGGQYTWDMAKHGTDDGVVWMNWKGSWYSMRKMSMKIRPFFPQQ
Sequence of fibrinogen (P02679 27-453, further chain): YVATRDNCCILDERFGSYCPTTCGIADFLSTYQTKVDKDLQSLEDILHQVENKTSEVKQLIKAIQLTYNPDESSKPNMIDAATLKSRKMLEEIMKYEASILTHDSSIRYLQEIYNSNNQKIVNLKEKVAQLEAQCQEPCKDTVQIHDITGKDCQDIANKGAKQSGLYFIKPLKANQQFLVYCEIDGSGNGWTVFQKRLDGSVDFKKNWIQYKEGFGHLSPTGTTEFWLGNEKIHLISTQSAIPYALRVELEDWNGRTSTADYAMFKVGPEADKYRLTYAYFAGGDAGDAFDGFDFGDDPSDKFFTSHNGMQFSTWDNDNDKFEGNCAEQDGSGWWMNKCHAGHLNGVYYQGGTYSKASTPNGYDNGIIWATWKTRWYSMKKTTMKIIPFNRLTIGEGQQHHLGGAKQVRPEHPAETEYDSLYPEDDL

Molecule: fibrinogen (from UniProt P02671)
- Kd [1]: 100 nM

- koff (purified human αIIbβ3; pH 7.4, read-out: average unbinding rate constant koff): 2.05 ± 0.59 s⁻¹
- average binding affinity constant (Kb), Kb = kon/koff (purified human αIIbβ3): (1.22 ± 0.61) × 10^12 cm^2/mol
Molecule: CC(C)C[C@H](NC(=O)[C@H](Cc1c[nH]cn1)NC(=O)[C@@H](N)Cc1c[nH]cn1)C(=O)NCC(=O)NCC(=O)N[C@@H](C)C(=O)N[C@@H](CCCCN)C(=O)N[C@@H](CCC(N)=O)C(=O)N[C@@H](C)C(=O)NCC(=O)N[C@@H](CC(=O)O)C(=O)N[C@H](C(=O)O)C(C)C [γC-12, His-His-Leu-Gly-Gly-Ala-Lys-Gln-Ala-Gly-Asp-Val] (H-HHLGGAKQAGDV-OH)

- average binding affinity constant (Kb), Kb = kon/koff (purified human αIIbβ3): (1.96 ± 0.65) × 10^12 cm^2/mol
Molecule: cyclo[Arg-Gly-Asp-D-Phe-Lys(Cys)] (head to tail) [cRGDFK]

Molecule: cyclo (S,S)-L-lysyl-L-tyrosyl-glycyl-L-cystinyl-L-homoarginyl-glycyl-L-aspartyl-L-trytopanyl-L-prolyl-L-cystine [cHarGD]
- dissociation energy (αIIbβ3): 7 to 9 kcal/mol
